Where two headings read alike, the source gives them in different places.
Legend:
[1] = In vitro metabolic stability in activated liver S9 fraction; assay type: in vitro ADME; conditions: rat liver S9 fraction activated with NADPH, UDPGA, GSH, PAPS; 500 µM
Procedure, shortened: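 Mouse or rat liver S9 fraction isolated and activated with NADPH, UDPGA, GSH and PAPS before compound addition. Samples taken at 0, 15, 30, 45 and 60 min. Compound extracted with acetonitrile and quantified by reversed-phase HPLC with PDA detection. Percent remaining calculated from peak areas at 0 and 60 min.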

human 5-LOX = molecular target: T1, human 5-LOX (Homo sapiens, UniProt P09917); test: Binding assay using isothermal titration calorimetry
T1 sequence (P09917 1-674): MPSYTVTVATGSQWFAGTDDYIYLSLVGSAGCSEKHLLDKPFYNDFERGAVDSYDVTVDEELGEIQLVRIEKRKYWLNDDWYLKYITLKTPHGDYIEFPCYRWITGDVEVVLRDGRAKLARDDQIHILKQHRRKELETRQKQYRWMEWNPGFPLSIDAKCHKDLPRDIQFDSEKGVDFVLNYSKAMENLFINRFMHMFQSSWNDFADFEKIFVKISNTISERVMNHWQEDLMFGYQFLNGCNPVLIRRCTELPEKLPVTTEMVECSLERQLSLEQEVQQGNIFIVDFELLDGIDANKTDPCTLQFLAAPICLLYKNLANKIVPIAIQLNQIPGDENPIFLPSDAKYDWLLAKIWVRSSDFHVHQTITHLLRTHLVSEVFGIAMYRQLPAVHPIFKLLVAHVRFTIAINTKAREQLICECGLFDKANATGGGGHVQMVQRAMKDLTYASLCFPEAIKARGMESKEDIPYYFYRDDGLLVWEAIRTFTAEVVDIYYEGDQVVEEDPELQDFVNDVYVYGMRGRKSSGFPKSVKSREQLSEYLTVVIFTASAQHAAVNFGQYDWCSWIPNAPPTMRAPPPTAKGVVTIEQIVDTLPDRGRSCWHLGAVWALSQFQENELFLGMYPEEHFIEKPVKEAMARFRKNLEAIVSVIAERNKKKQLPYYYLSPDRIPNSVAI
Procedure, shortened: (§1)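 Serial injections of test compound (up to 1 mM) into enzyme-containing cell at 1 mM protein, both dissolved in PBS and degassed before use. Titration continued until heat signal approached zero at saturation. Isotherm fitted to obtain dissociation constant KD.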

human COX-1 [2] = molecular target: T2, human COX-1 (Homo sapiens, UniProt P23219); test: Circular dichroism, change in secondary structure; conditions: CD, Human COX-1, LFA-9 10 µM
Procedure, shortened: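 Native and compound-treated (0.1–10 µM) enzymes in PBS pH 7.4 at final protein 200 µM. CD spectra corrected by subtracting buffer blanks. Percent change in secondary structure (α-helix, β-sheet) calculated with the CAPITO analysis server.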

human COX-2 [3] = molecular target: T3, human COX-2 (Homo sapiens, UniProt P35354); test: Binding assay using isothermal titration calorimetry
T3 sequence (P35354 18-604): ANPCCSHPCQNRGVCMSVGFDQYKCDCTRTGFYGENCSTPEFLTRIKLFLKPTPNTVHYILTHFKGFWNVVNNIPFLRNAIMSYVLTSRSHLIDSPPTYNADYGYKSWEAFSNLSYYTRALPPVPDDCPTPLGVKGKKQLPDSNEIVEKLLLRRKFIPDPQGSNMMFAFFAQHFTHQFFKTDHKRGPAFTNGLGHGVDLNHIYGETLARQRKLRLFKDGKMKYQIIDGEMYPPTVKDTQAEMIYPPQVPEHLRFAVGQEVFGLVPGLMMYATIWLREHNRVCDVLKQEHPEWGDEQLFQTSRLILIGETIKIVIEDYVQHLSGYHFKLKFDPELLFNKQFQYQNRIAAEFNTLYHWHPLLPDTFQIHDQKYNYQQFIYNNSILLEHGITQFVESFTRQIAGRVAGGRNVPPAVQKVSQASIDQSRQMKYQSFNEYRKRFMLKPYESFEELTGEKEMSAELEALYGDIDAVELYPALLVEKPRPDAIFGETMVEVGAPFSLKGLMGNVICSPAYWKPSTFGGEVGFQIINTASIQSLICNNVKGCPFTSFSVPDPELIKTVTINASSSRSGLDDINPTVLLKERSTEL
Procedure, shortened: as §1

rat 5-LOX = molecular target: T4, rat 5-LOX (Rattus norvegicus, UniProt P12527); test: Cell-free fluorometric 5-LOX assay; assay type: biochemical
T4 sequence (P12527 1-673): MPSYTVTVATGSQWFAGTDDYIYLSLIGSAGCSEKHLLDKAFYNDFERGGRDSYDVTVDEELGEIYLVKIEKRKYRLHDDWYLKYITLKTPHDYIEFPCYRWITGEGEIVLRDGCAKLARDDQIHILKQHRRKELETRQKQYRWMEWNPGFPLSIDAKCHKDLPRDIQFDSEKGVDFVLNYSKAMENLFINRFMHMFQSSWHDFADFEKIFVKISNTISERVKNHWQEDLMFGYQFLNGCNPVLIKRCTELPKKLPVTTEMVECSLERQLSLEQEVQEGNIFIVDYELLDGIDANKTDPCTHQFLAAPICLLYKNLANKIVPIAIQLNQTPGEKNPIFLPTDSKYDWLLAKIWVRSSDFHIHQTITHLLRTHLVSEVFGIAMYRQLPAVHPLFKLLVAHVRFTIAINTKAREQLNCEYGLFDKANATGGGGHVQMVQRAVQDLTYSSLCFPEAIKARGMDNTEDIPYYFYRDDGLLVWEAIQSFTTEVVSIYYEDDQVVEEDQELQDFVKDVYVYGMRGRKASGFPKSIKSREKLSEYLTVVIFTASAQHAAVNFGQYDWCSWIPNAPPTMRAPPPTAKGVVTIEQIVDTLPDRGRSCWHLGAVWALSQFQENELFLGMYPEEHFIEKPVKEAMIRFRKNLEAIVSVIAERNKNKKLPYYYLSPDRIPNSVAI

human COX-2 [4] = molecular target: T3, human COX-2; test: Cell-free fluorometric COX-2 assay; assay type: biochemical; conditions: up to the tested range of 1 mM
human COX-1 [5] = molecular target: T2, human COX-1; test: Binding assay using isothermal titration calorimetry
Procedure, shortened: as §1

[6] = tested on: normal colonocytes of rats; test: MTT assay; assay type: cell-based, rat; conditions: 0.1–100 µM, 24 hours
Procedure, shortened: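 Normal rat colonocytes exposed 24 h to compound (0.1–100 µM), then MTT reagent for 2 h at 37°C. Formazan dissolved in DMSO, absorbance read at 570 nm with 620 nm reference. Three independent experiments, expressed as percent viability.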

T2 sequence (P23219 24-599): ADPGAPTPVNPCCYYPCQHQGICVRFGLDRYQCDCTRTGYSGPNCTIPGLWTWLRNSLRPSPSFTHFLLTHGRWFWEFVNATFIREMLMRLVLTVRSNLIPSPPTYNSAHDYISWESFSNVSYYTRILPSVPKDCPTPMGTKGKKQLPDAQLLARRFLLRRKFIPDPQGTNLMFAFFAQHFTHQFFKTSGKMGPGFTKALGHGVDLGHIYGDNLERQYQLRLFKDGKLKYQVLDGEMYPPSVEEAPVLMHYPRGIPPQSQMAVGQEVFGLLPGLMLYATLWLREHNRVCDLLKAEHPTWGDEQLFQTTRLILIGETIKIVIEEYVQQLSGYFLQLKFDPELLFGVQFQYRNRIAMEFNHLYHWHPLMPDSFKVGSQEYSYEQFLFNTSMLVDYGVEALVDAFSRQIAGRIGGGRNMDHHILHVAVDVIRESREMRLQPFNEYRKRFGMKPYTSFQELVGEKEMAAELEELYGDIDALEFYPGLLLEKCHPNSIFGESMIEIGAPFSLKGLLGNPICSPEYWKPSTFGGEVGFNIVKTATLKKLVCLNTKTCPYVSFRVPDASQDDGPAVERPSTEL

SMILES	LFA-9 remaining after 60-minutes incubation [1] [%]	Kd (human 5-LOX) [µM]	Kd (human 5-LOX; read-out: KD (KD2), ITC, Human 5-LOX, sequential binding sites, second site) [µM]	Change in Secondary Structure (human COX-1 [2])	Kd (human COX-2 [3]) [µM]	IC50 (rat 5-LOX) [µM]	inhibition of COX-2 activity (human COX-2 [4])	Kd (human COX-1 [5]) [µM]	cytotoxicity to normal rat colonic epithelial cells [6]
CC1(C)Cc2c(-c3ccccc3)c(-c3ccc(Cl)cc3)c(CC(=O)NCC(=O)O)n2C1 [LFA-9, 2-[[2-[2-(4-chlorophenyl)-6,6-dimethyl-1-phenyl-5,7-dihydropyrrolizin-3-yl]acetyl]amino]acetic acid]	98.3	18	210	No change in secondary structure	> 1000	0.89	did not show inhibition	> 1000	no cytotoxicity
CC1(C)Cc2c(-c3ccccc3)c(-c3ccc(Cl)cc3)c(CC(=O)O)n2C1 [Licofelone, reference compound]	–	–	–	–	–	0.64	–	–	–
